# Screens from PubChem BioAssay.
# This is a sample that favours compounds with a hit; in the whole collection about 3.3% have one here.
# KCC2 mod: modulates chloride dependent transport by human KCC2; Q9H2X9; KCC2 cells, thallium flux FluoZin-2 fluorescence; B-score of Tl+ flux slope (higher = more flux/activation; lower = inhibition) at 10 µM; 2.2% of 190,000 active;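 active = thallium flux slope and its plate-corrected score both differing from the plate sample mean at a set confidence after two filtering rounds, in either direction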;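 note: slope of fluorescence scaled to starting intensity during 10 to 20 s after thallium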
# PMI activator: increases human mannose-6-phosphate isomerase activity | 0.005% of 190,000 active | activation factor at 20 µM | P34949 | purified human PMI, coupled resazurin fluorescence, 20 min; active compounds read high; 1 = vehicle control, 0 substrate-free wells;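 active = activation factor of 2 or more at 20 µM, relative to plate controls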
# PMI act hi M6P: activators of human phosphomannose isomerase at near-saturating mannose 6-phosphate. activation factor at 20 µM. coupled PMI enzyme assay, resazurin fluorescence, 20 min; active compounds read high; 1 = untreated enzyme, 0 = substrate-free blank. AID 1216. 0.34% of 190,000 active;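 active = activation factor of 2 or more at 20 µM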
#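 Material: human phosphomannose isomerase with PGI, G6PDH, diaphorase coupling enzymes; amount: PMI at 15 ng/mL final; also added: Mannose-6-phosphate 1.0 mM (near-saturating) plus 0.22 mM NADP+; incubation: enzyme reaction with compound 20 min at room temperature; signal: resorufin fluorescence (Ex 544/Em 590 nm) from resazurin via diaphorase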
# ABCB1 inh: blocks JC-1 efflux by human ABCB1 transporter; 0.067% of 190,000 active; inhibition, % at 6.6 µM; P08183; CCRF-Adr cells, flow cytometry; in the data active = inhibition above about 40%;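 note: 0% = vehicle and 100% = reference inhibitor; higher value means more JC-1 retained so stronger ABCB1 efflux block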
# ROMK mod: modulates human ROMK potassium channel activity. 2% of 130,000 active. P48048. B-score at 10 µM. Tet-inducible ROMK, thallium flux fluorescence; actives lie on both sides;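 active = signal ratio slope over the read window, or its plate-corrected B-score, at least 3 SD from the plate mean, either direction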;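 note: B-score of the F/F0 ratio slope over 7 to 12 s after thallium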
# Target sequence (P48048 whole entry, looked up): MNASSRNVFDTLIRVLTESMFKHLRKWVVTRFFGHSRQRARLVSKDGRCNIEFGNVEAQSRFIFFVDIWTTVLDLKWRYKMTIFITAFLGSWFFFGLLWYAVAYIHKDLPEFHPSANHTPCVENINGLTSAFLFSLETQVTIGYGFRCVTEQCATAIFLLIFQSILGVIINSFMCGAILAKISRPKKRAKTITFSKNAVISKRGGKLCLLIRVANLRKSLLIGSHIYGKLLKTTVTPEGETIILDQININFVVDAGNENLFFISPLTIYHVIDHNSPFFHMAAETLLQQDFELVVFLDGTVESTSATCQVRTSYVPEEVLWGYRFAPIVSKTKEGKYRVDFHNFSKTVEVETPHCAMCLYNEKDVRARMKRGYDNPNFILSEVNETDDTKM
# ABCG2 inh: human ABCG2 inhibition, ABCB1 as counter-screen; Q9UNQ0; IgMXP3 cells, JC-1 efflux, flow cytometry; inhibition, % at 6.6 µM; 0.1% of 190,000 active; AID 1325;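 active = inhibition above 80%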;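 note: 0% = DMSO and 100% = nicardipine control wells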
#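 Test system: IgMXP3 cells (ABCG2) mixed with DDAO far-red-labelled CCRF-Adr cells (ABCB1). Reagent: JC-1 transporter substrate. Compound dosing: single test compound dose, 6.6 µM final. Times: 10 min compound exposure, 25 °C. Detection: flow cytometry of retained JC-1 fluorescence. Read-out basis: efflux inhibition in percent versus controls. Controls: nicardipine and DMSO wells.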
# KCC2 sec1: confirmation of human KCC2 transport modulators; 15% of 3,700 active; AID 1713; HEK293-KCC2, thallium flux, FluoZin2 fluorescence; active compounds read high; normalised thallium flux (F/F0 slope) at 10 µM; shares compounds with KCC2 mod;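 active = thallium flux slope above the same plate's solvent-only control mean plus 3 SD; inconclusive = the two replicate wells disagree; inactive = no significant difference from solvent-only control wells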
# KCC2 bumet counter: bumetanide-insensitive thallium flux in KCC2 cells with ouabain, counter-screen. shares compounds with KCC2 mod. HEK293-KCC2 + bumetanide/ouabain, thallium flux FluoZin2; active compounds read high. normalized thallium flux at 10 µM. 49% of 3,700 active. AID 1714;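 active = thallium entry rate above the same plate's blocked-transporter control wells by more than 3 SD; inconclusive = the two repeat wells disagree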;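 note: raw slope of fluorescence over initial fluorescence between 10 and 20 s after thallium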
# KCC2 sec2: KCC2 (human) modulation, second secondary assay; shares compounds with KCC2 mod; HEK293-KCC2, thallium flux FluoZin2 fluorescence; actives lie on both sides; F/F0 rise rate, 10–20 s post-thallium; normalized thallium flux at 10 µM; 23% of 3,700 active;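 active = thallium flux slope more than 3 SD above or below the plate's solvent-only control mean, mostly below; inconclusive = the two repeat wells disagreed; inactive = no significant shift from solvent-only controls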;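 note: raw slope with 0.1% DMSO as baseline and bumetanide as block control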
# HEK293 Tl flux: parental HEK flux effect, counter-screen; HEK293 parental cells, thallium flux FluoZin2, ouabain; baseline-ratio fluorescence slope, 10–20 s after thallium; shares compounds with KCC2 mod; thallium flux rate (normalised fluorescence) at 10 µM; AID 1716; 46% of 3,700 active;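 active = thallium flux rate significantly above the same plate's solvent-only control wells, beyond their mean plus 3 SD; inconclusive = the two replicate wells gave conflicting results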
# KCC2 retest ouab: modulates human KCC2 on retest with ouabain; 48% of 3,700 active; shares compounds with KCC2 mod; HEK293-KCC2, thallium flux FluoZin2 fluorescence; bidirectional: low = inhibitor, high = activator; raw Tl+ flux slope (below DMSO = inhibition, above = activation) at 10 µM;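 active = thallium flux slope beyond 3 SD from same-plate DMSO control mean in most replicates, usually higher, sometimes lower; inconclusive = repeat tests gave conflicting results; inactive = no significant difference from controls in most replicates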;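 note: slope of initial-normalized fluorescence between seconds 10 and 20 after thallium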
# HEK293 Tl flux2: counter-screen for KCC2 modulators: effect in parental HEK293 cells. thallium flux slope at 10 µM. shares compounds with KCC2 mod. thallium flux FluoZin-2 fluorescence slope. 33% of 3,700 active;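 active = thallium flux slope above the same plate's solvent-control mean plus 3 SD in both duplicate wells; inconclusive = duplicate wells that disagreed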;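 note: run without ouabain in cells lacking the KCC2 cotransporter; slope of fluorescence scaled to its starting value between 10 and 20 s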
# Numbers without * were called inactive; ? = inconclusive; . = no result given.
SMILES,KCC2 mod,PMI activator,PMI act hi M6P,ABCB1 inh,ROMK mod,ABCG2 inh,KCC2 sec1,KCC2 bumet counter,KCC2 sec2,HEK293 Tl flux,KCC2 retest ouab,HEK293 Tl flux2
NC(=S)NCc1cccnc1,4.8*,0.9,1,2,.,4,0.01,0.0065,0.036,0.0075,0.023,0.011
CCC(C)(C(=O)NC1CCCCC1)N(Cc1ccco1)C(=O)c1ccccn1 (configuration not stated),.,1,1,1,-0.33,0,.,.,.,.,.,.
Cc1ccc(/C=C(\C#N)C(=O)NC(C)C)o1,-0.34,1.1,1,1,0.022,11,.,.,.,.,.,.
CCOc1ccc2c(c1)c(N=NC(=N)N)c(O)n2C,0.27,0.9,1,0,.,-8,.,.,.,.,.,.
Cc1c(C(=O)NCc2ccccn2)oc2ccc(S(=O)(=O)N3CCOCC3)cc12,5.2*,0.9,0.9,0,0.22,1,0.0052,?,?,0.0079,0.019,0.011
COc1ccc(NC(=O)c2ccc(COc3ccccc3)o2)cc1,-4.4*,0.9,1,0,.,1,0.0073,0.0048,0.029,0.0064,?,0.0098
O=S(=O)(CCCc1ccccc1)c1ncn[nH]1,4.7*,0.9,0.9,0,.,2,0.007,0.0044,0.031,0.0065,0.017,0.0093
CCOc1ccc(C(O)C(CN2CCOCC2)c2ccccc2)cc1 (configuration not stated),-0.75,1,1.1,-3,.,-2,.,.,.,.,.,.
C=CCNC(=S)NC(=O)c1oc2ccccc2c1C,11*,1,1,0,0.78,6,0.011,0.035*,0.034,0.021*,0.042*,0.012*
COCCNS(=O)(=O)c1ccc(-c2ccc(Cl)cc2)cc1,-2.8*,0.9,0.9,0,-0.91,7,0.0072,0.0053,0.026*,0.008,?,0.012
CC(=O)Nc1ccc(SCC(=O)Nc2cc(C)on2)cc1,0.82,1.1,1,1,-0.0091,6,.,.,.,.,.,.
Cc1ccsc1/C=N/NC(=O)c1ccc([N+](=O)[O-])cc1,3.6*,1.1,1,1,2.5,4,0.015,0.016*,0.029,0.011*,0.019,0.013*
Cc1nc2[nH]c(=O)c3c(n2n1)NC1=C(C(=O)CC(C)(C)C1)C3c1ccc(F)cc1 (configuration not stated),.,0.9,1,0,0.27,1,0.006,0.0046,0.03,0.0068,0.018,0.01
COc1cccc(C2=NN(C(=O)c3ccccc3)C(O)(C(F)(F)F)C2)c1 (configuration not stated),3.2*,1,1,0,0.43,0,0.011,0.018*,0.033,0.012*,?,?
